Calls of active or inactive are those of the source.
Legend:
[1] = molecular target: T1, EZH1/2 (Mus musculus) (UniProt Q61188+P70351); experiment: Inhibition of Ezh1/2 in wild-type C57BL/6 mouse isolated primary chondrocyte pellets assessed as reduction in Col10a1 expression at 2 uM by RT-PCR analysis; format: cell-based
Method in brief: (§1)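 Pellets of 2.4×10^5 primary chondrocytes from 1-week-old wild-type mice (400 g, 10 min) were cultured up to 4 weeks, switched to 0.1% FBS medium after 16 h. DMSO or UNC1999 (2 µM final) was added at 16 h and refreshed every other day. Col10a1, Ihh, Igfbp3 and Igfbp5 mRNA were measured by real-time RT-PCR at several time points; two-way ANOVA, N = 6.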

[2] = molecular target: T1, EZH1/2 (Mus musculus); experiment: Inhibition of Ezh1/2 in wild-type C57BL/6 mouse isolated primary chondrocyte pellets assessed as reduction in H3K27me3 level at 2 uM measured after 1 week by immunohistological staining based assay; format: cell-based; conditions: time 1.0 weeks
Method in brief: (§2)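 Chondrocyte pellets (2.4×10^5 cells, from 1-week-old wild-type mice) were kept in 0.1% FBS medium with DMSO or 2 µM UNC1999 from 16 h, refreshed every other day, for 1 week. Sections were immunostained for H3K27me2 or H3K27me3 (1:1,000, proteinase K retrieval, DAB).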

[3] = molecular target: T1, EZH1/2 (Mus musculus); experiment: Inhibition of Ezh1/2 in Igfbp3-treated wild-type C57BL/6 mouse fetal metatarsal bone assessed as reduction in hypertrophic cell size at 2 uM; format: tissue-based
Method in brief: (§3)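 Fetal metatarsals (middle three) from E18 wild-type C57BL/6 mice cultured 3 days at 37 °C, 5% CO2 in α-MEM with 0.2% BSA, 0.1 mM β-glycerophosphate, 50 µg ml-1 ascorbic acid. DMSO or UNC1999 (2 µM), ± Igf1 100 ng ml-1, Igfbp3 50 nM or Igfbp5 50 nM, added at start and refreshed day 2. Hypertrophic cell heights averaged within a 100×100 µm area at HZ centre; N = 6.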

[4] = molecular target: T1, EZH1/2 (Mus musculus); experiment: Inhibition of Ezh1/2 in wild-type C57BL/6 mouse isolated primary chondrocyte pellets assessed as reduction in Ihh expression at 2 uM by RT-PCR analysis; format: cell-based; method in brief: as §1
[5] = molecular target: T1, EZH1/2 (Mus musculus); experiment: Inhibition of Ezh1/2 in wild-type C57BL/6 mouse fetal metatarsal bone assessed as increase in Igfbp3 expression at 2 uM by immunostaining assay; format: tissue-based
[6] = molecular target: T1, EZH1/2 (Mus musculus); experiment: Inhibition of Ezh1/2 in wild-type C57BL/6 mouse isolated primary chondrocyte pellets assessed as increase in Igfbp3 expression at 2 uM by RT-PCR analysis; format: cell-based; method in brief: as §1
[7] = molecular target: T1, EZH1/2 (Mus musculus); experiment: Inhibition of Ezh1/2 in wild-type C57BL/6 mouse isolated primary chondrocyte pellets assessed as reduction in cell hypertrophy at 2 uM measured after 1 week by alcian blue staining based assay; conditions: time 1.0 weeks
Method in brief: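 Wild-type chondrocyte pellets were cultured in 0.1% FBS medium with DMSO or 2 µM UNC1999 (from 16 h, refreshed every other day). Alcian blue-stained histological sections were examined for cell size at different time points, including 1 week.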

[8] = molecular target: T1, EZH1/2 (Mus musculus); experiment: Inhibition of Ezh1/2 in wild-type C57BL/6 mouse isolated primary chondrocyte pellets assessed as reduction in H3K27me2 level at 2 uM measured after 1 week by immunohistological staining based assay; format: cell-based; conditions: time 1.0 weeks; method in brief: as §2
[9] = molecular target: T1, EZH1/2 (Mus musculus); experiment: Inhibition of Ezh1/2 in wild-type C57BL/6 mouse isolated primary chondrocytes assessed as reduction in cell proliferation at 2 uM by [3H]thymidine based liquid scintillation counting analysis; conditions: Primary chondrocyte
Method in brief: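 Monolayer primary chondrocytes (2×10^5 per well) from 1-week-old wild-type mice were treated with DMSO or 2 µM UNC1999 from 16 h after plating. At 24 h after plating they were labelled with 1 µCi 3H-thymidine for 16 h, washed and collagenase-detached. Radioactivity was read by liquid scintillation counting; N = 6.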

[10] = molecular target: T1, EZH1/2 (Mus musculus); experiment: Inhibition of Ezh1/2 in wild-type C57BL/6 mouse isolated primary chondrocyte pellets assessed as increase in Igfbp5 expression at 2 uM by RT-PCR analysis; format: cell-based; method in brief: as §1
[11] = molecular target: T1, EZH1/2 (Mus musculus); experiment: Inhibition of Ezh1/2 in wild-type C57BL/6 mouse fetal metatarsal bone assessed as reduction in H3K27me2 expression at 2 microM by immunohistochemical analysis; format: tissue-based
Method in brief: (§4)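 E18 wild-type C57BL/6 metatarsals cultured 3 days with DMSO or 2 µM UNC1999, added at start and refreshed day 2. Paraffin sections were proteinase K retrieved (100 µg ml-1, 30 min, room temperature) and peroxidase blocked. They were immunostained with anti-H3K27me2 or anti-H3K27me3 (1:1,000) by ABC/DAB.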

[12] = molecular target: T1, EZH1/2 (Mus musculus); experiment: Inhibition of Ezh1/2 in wild-type C57BL/6 mouse isolated primary chondrocytes transfected with Cdkn2b SiRNA assessed as reduction in cell proliferation at 2 uM measured after 24 hrs by [3H]thymidine based liquid scintillation counting analysis; conditions: Primary chondrocyte
Method in brief: (§5)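 Primary chondrocytes (1×10^5 per well) from 1-week-old wild-type mice were hyaluronidase-treated (5 U ml-1, 6 h) at 40 h. They were then transfected with 40 pmol siRNA against Cdkn2a and/or Cdkn2b, or scrambled control, using Lipofectamine 2000. DMSO or 2 µM UNC1999 was added 16 h post-transfection. Proliferation was measured 24 h later by 3H-thymidine uptake and scintillation counting; N = 6.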

[13] = molecular target: T1, EZH1/2 (Mus musculus); experiment: Inhibition of Ezh1/2 in Igfbp5-treated wild-type C57BL/6 mouse fetal metatarsal bone assessed as reduction in hypertrophic cell size at 2 uM; format: tissue-based; method in brief: as §3
[14] = molecular target: T1, EZH1/2 (Mus musculus); experiment: Inhibition of Ezh1/2 in wild-type C57BL/6 mouse fetal metatarsal bone assessed as reduction in H3K27me3 expression at 2 microM by immunohistochemical analysis; format: tissue-based; method in brief: as §4
[15] = molecular target: T1, EZH1/2 (Mus musculus); experiment: Inhibition of Ezh1/2 in wild-type C57BL/6 mouse isolated primary chondrocytes assessed as increase in Cdkn2a expression at 2 uM by RT-PCR analysis; format: cell-based; conditions: Primary chondrocyte
Method in brief: (§6)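 Monolayer primary chondrocytes from 1-week-old wild-type mice received DMSO or UNC1999 (2 µM final) 16 h after plating. RNA was extracted and Cdkn2a and Cdkn2b mRNA quantified by real-time RT-PCR; N = 6.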

[16] = molecular target: T1, EZH1/2 (Mus musculus); experiment: Inhibition of Ezh1/2 in wild-type C57BL/6 mouse isolated primary chondrocyte monolayer culture assessed as increase in Igfbp5 expression at 2 uM by immunostaining analysis; format: cell-based
[17] = molecular target: T1, EZH1/2 (Mus musculus); experiment: Inhibition of Ezh1/2 in wild-type C57BL/6 mouse fetal metatarsal bone assessed as increase in Igfbp5 expression at 2 uM by immunostaining assay; format: tissue-based
[18] = molecular target: T1, EZH1/2 (Mus musculus); experiment: Inhibition of Ezh1/2 in wild-type C57BL/6 mouse isolated primary chondrocytes transfected with Cdkn2a SiRNA assessed as reduction in cell proliferation at 2 uM measured after 24 hrs by [3H]thymidine based liquid scintillation counting analysis; conditions: Primary chondrocyte; method in brief: as §5
[19] = molecular target: T1, EZH1/2 (Mus musculus); experiment: Inhibition of Ezh1/2 in wild-type C57BL/6 mouse isolated primary chondrocytes assessed as increase in Cdkn2b expression at 2 uM by RT-PCR analysis; format: cell-based; conditions: Primary chondrocyte; method in brief: as §6
[20] = molecular target: T1, EZH1/2 (Mus musculus); experiment: Inhibition of Ezh1/2 in wild-type C57BL/6 mouse isolated primary chondrocyte monolayer culture assessed as increase in Igfbp3 expression at 2 uM by immunostaining analysis; format: cell-based
[21] = molecular target: T1, EZH1/2 (Mus musculus); experiment: Inhibition of Ezh1/2 in Igf1-treated wild-type C57BL/6 mouse fetal metatarsal bone assessed as reduction in hypertrophic cell size at 2 uM; format: tissue-based; method in brief: as §3
[22] = molecular target: T1, EZH1/2 (Mus musculus); experiment: Inhibition of Ezh1/2 in wild-type C57BL/6 mouse fetal metatarsal bone assessed as reduction in hypertrophic cell size at 2 uM; format: tissue-based; method in brief: as §3

Measured: inhibition

CCCc1cc(C)[nH]c(=O)c1CNC(=O)c1cc(-c2ccc(N3CCN(C(C)C)CC3)nc2)cc2c1cnn2C(C)C
inactive: [6] | [12] | [16] | [18] | [21]
active: all other assays above
